Values belong to the compound of their own block, whether it stands above or below them.
What was measured:
[1] = (§1) Binding affinity towards 5-hydroxytryptamine 3 receptor by displacement of [3H]2 in Neuroblastoma-Glioma NG-108-15 cells
[2] = target: 5-hydroxytryptamine receptor 3A; experiment: as §1
[3] = target: T1, Serotonin 3 (5-HT3) receptor (Rattus norvegicus) (UniProt P35563+Q9JJ16); experiment: Serotonin receptor antagonist activity was measured as ability to block the serotonin-induced Bezold-Jarisch reflex in rats after iv administration of 100 ug/Kg; assay type: functional, organism-based
Summary of the method: (§2)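 Anaesthetic and strain not given; rats dosed iv with test compound via a right femoral vein cannula. Serotonin 100 μg kg-1 iv was given through the same route 1 min after drug. Inhibition of the serotonin-induced bradycardia (Bezold-Jarisch reflex) was scored.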

[4] = target: T1, Serotonin 3 (5-HT3) receptor (Rattus norvegicus); experiment: Serotonin receptor antagonist activity was measured as ability to block the serotonin-induced Bezold-Jarisch reflex in rats after iv administration of 2 ug/Kg; assay type: functional, organism-based; summary of the method: as §2
[5] = target: T1, Serotonin 3 (5-HT3) receptor (Rattus norvegicus); experiment: Serotonin receptor antagonist activity was measured as ability to block the serotonin-induced Bezold-Jarisch reflex in rats after iv administration of 5 ug/Kg; assay type: functional, organism-based; summary of the method: as §2
[6] = target: T2, 5-hydroxytryptamine receptor 2C (Rattus norvegicus, UniProt P08909); experiment: Binding affinity for 5-hydroxytryptamine 1C receptor was determined by using [3H]- mesulergine as radioligand
T2 sequence (P08909 whole entry): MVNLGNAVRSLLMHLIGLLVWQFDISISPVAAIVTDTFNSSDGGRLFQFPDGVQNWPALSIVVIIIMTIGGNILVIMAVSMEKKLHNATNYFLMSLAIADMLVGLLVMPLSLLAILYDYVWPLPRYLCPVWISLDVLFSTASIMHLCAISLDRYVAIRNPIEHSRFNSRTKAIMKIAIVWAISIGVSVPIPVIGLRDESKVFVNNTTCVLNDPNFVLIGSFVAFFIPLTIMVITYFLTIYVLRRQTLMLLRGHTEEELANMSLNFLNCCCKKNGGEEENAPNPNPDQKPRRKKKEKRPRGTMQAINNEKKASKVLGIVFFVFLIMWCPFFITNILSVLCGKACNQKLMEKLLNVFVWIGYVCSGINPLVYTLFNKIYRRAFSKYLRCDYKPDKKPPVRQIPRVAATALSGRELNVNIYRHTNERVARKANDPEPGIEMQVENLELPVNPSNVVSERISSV

[7] = target: T3, 5-hydroxytryptamine receptor 1A (Mus musculus, UniProt Q64264); experiment: Binding affinity for 5-hydroxytryptamine 1A receptor was determined by using [3H]8-OH-DPAT as radioligand
T3 sequence (Q64264 whole entry): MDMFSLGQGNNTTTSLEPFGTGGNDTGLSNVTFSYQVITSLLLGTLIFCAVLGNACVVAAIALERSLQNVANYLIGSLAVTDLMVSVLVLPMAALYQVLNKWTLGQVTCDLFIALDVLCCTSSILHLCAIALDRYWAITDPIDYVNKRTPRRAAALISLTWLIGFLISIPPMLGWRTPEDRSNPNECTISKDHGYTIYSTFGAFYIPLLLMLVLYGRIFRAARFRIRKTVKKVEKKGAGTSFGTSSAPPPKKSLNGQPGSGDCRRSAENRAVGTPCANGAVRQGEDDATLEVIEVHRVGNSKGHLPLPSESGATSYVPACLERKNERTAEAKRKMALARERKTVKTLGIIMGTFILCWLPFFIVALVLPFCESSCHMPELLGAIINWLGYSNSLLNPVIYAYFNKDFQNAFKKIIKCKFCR

[8] = target: 5-hydroxytryptamine receptor 2A (Bos taurus, UniProt Q75Z89); experiment: Binding affinity for 5-hydroxytryptamine 2 receptor was determined by using [3H]ketanserin as radioligand
[9] = target: GABA-A receptor; anion channel; experiment: Displacement of [3H]flunitrazepam from GABA-A Benzodiazepine receptor; assay type: protein-complex assay
[10] = target: Beta-2 adrenergic receptor (Canis lupus familiaris, UniProt P54833); experiment: Binding affinity for Beta adrenergic receptor was determined by using [3H]dihydroalprenolol as radioligand
D(1A) dopamine receptor = D(1A) dopamine receptor (Mus musculus, UniProt Q61616); experiment: Binding affinity for Dopamine receptor D1 was determined by using [3H]SCH-23390 as radioligand
D(2) dopamine receptor = D(2) dopamine receptor (Homo sapiens, UniProt P14416); experiment: Binding affinity for Dopamine receptor D2 was determined by using [3H]spiperone as radioligand
[11] = target: Muscarinic acetylcholine receptor M3 (Rattus norvegicus, UniProt P08483); experiment: Binding affinity for Muscarinic acetylcholine receptor was determined by using [3H]QNB as radioligand
Mu-type opioid receptor = Mu-type opioid receptor (Homo sapiens, UniProt P35372); experiment: Binding affinity for Opioid receptor mu 1 was determined by using [3H]naloxone as radioligand
[12] = target: Sigma non-opioid intracellular receptor 1 (Homo sapiens, UniProt Q99720); experiment: Binding affinity for Sigma opioid receptor was determined by using [3H](+)-3-(3-hydroxyphenyl)N-1-propyl-piperdine((+)-3-PPP) as radioligand
[13] = target: 5-hydroxytryptamine receptor 1B (Rattus norvegicus) (UniProt P28564); experiment: Binding affinity for 5-hydroxytryptamine 1B receptor was determined by using [3H]5-HT as radioligand
[14] = target: T1, Serotonin 3 (5-HT3) receptor (Rattus norvegicus); experiment: Serotonin receptor antagonist activity was measured as ability to block the serotonin-induced Bezold-Jarisch reflex in rats after iv administration of 20 ug/Kg; assay type: functional, organism-based; summary of the method: as §2
[15] = target: T1, Serotonin 3 (5-HT3) receptor (Rattus norvegicus); experiment: Serotonin receptor antagonist activity was measured as ability to block the serotonin-induced Bezold-Jarisch reflex in rats after iv administration of 10 ug/Kg; assay type: functional, organism-based; settings: in the assay text read “2 ug/Kg” for “10 ug/Kg”; summary of the method: as §2

Chain of 5-hydroxytryptamine receptor 1B (Rattus norvegicus) (P28564 whole entry, looked up): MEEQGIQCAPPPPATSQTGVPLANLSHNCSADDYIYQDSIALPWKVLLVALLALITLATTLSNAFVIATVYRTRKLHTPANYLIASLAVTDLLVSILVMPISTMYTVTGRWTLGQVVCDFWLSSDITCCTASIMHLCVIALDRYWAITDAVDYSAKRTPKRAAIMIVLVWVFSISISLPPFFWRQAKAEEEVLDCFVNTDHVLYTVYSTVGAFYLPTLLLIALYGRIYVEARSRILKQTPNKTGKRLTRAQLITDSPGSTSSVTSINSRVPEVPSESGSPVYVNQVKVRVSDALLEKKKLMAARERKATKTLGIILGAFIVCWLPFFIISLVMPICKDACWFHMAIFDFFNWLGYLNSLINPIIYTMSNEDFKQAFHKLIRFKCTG
Chain of Muscarinic acetylcholine receptor M3 (P08483 whole entry): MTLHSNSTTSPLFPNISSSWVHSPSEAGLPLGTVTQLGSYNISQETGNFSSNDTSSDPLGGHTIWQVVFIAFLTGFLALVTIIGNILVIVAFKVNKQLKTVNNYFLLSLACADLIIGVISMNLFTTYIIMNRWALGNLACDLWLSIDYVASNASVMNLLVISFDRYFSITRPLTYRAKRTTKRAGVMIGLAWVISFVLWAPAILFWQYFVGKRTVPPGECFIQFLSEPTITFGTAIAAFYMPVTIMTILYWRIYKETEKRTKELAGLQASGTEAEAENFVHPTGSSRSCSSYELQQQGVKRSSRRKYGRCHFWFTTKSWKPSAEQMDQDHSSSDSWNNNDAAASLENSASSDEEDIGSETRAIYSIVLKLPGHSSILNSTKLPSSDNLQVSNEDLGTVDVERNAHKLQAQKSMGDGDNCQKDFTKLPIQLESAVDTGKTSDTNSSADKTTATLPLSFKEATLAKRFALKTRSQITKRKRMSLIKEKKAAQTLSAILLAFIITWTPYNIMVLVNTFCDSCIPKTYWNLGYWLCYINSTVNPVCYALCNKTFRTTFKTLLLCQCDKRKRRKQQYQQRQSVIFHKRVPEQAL
Chain of Sigma non-opioid intracellular receptor 1 (Q99720 whole entry): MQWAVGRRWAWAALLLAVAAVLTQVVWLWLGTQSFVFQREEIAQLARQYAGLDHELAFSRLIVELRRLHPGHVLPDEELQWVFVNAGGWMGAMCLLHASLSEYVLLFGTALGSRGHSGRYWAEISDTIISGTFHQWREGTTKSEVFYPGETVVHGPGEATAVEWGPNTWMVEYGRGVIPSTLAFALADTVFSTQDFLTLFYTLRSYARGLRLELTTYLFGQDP
Chain of D(1A) dopamine receptor (Q61616 whole entry): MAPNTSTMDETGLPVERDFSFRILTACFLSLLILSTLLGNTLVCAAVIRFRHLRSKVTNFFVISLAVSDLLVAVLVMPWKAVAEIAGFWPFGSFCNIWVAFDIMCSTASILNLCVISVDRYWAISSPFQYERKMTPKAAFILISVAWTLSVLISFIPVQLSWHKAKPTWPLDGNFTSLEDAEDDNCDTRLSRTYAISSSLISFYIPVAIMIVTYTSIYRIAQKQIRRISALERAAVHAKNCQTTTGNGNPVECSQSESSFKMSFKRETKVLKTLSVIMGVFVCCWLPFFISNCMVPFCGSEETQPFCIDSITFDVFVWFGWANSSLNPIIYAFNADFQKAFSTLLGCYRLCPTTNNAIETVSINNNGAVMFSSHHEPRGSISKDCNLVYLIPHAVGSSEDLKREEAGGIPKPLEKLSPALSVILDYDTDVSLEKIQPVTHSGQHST
Chain of Mu-type opioid receptor (P35372 whole entry): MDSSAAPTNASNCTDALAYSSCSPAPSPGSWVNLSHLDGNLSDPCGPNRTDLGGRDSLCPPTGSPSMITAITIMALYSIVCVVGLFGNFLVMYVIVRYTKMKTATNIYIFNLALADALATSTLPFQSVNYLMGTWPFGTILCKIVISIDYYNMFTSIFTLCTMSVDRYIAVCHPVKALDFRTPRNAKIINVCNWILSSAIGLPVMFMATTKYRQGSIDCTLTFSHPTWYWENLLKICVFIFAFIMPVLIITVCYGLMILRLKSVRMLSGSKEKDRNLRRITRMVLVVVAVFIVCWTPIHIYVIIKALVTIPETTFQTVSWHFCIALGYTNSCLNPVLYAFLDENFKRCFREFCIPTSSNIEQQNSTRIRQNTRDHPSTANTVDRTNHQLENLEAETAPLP
Chain of D(2) dopamine receptor (P14416 whole entry): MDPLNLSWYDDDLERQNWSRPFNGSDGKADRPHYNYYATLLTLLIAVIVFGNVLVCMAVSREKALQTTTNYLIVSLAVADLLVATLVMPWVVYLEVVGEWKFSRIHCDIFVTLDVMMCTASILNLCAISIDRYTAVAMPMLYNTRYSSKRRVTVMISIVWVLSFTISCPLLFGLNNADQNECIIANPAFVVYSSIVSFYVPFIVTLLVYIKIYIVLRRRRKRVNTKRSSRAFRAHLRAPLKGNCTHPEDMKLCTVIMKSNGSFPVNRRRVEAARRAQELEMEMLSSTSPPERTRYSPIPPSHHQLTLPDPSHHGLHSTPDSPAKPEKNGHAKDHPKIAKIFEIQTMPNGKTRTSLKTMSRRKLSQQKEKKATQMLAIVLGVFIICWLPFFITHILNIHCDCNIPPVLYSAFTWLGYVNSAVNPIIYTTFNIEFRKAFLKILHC
Chain of 5-hydroxytryptamine receptor 2A (Q75Z89 whole entry): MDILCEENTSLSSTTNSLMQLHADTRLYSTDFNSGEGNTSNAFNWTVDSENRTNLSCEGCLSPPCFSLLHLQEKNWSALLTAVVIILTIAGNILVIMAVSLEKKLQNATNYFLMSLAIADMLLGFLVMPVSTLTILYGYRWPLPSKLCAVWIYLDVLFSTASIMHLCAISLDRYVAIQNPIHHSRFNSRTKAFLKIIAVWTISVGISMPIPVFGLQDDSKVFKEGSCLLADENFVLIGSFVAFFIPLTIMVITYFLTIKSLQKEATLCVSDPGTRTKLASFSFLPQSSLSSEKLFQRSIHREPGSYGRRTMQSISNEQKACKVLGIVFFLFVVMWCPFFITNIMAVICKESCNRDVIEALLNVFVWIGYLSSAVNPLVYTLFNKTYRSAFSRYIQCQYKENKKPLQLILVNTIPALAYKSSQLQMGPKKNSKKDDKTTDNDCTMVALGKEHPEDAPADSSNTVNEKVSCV
Chain of Beta-2 adrenergic receptor (P54833 whole entry): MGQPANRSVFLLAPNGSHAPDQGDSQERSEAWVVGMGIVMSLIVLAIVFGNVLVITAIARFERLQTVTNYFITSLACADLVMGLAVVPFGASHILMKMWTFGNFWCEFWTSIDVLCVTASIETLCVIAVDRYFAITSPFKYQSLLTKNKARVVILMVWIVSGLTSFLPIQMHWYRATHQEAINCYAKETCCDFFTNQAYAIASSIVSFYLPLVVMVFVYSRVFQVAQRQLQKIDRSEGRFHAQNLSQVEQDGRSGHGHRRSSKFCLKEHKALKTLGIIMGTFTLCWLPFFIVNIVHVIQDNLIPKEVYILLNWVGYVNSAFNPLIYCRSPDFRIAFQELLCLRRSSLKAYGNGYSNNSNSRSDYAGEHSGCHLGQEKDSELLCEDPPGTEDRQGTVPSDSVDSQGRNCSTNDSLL

Structure (SMILES): COc1ccc2ccccc2c1-c1csc(Cc2[nH]cnc2C)n1
- Ki [1]: 400 nM

Structure (SMILES): N=C(N)NCc1nc(-c2c[nH]c3ccccc23)cs1
- Ki [1]: 3.3 nM

- Ki [2]: 12 nM
Structure (SMILES): Cc1nc[nH]c1Cc1nc(-c2c[nH]c3ccccc23)cs1

Structure (SMILES): CN1[C@@H]2CC[C@H]1C[C@H](OC(=O)c1ccccc1)C2
- Ki [1]: 329 nM

Structure (SMILES): Cc1[nH]cnc1Cc1nc(-c2ccccc2C(F)(F)F)cs1
- Ki [1]: 61 nM

Structure (SMILES): Cc1ccccc1-c1csc(Cc2[nH]cnc2C)n1
- Ki [1]: 8.7 nM

Structure (SMILES): Cc1[nH]cnc1Cc1nc(-c2ccccc2O)cs1
- Ki [1]: 1.5 nM

- inhibition [3]: 100%
- inhibition [4]: 57.9%
- inhibition [5]: 88.5%
- Ki [2]: 0.42 nM
Structure (SMILES): COc1ccccc1-c1csc(Cc2[nH]cnc2C)n1

Structure (SMILES): c1ccc(-c2csc(Cc3c[nH]cn3)n2)cc1
- Ki [1]: 1 nM

Structure (SMILES): Cc1[nH]cnc1Cc1nc(-c2ccc(Cl)cc2)cs1
- Ki [1]: 34 nM

Structure (SMILES): COc1ccc(-c2csc(Cc3[nH]cnc3C)n2)cc1
- Ki [1]: 390 nM

- Ki [6]: > 1000 nM
- Ki [7]: > 1000 nM
- Ki [8]: > 1000 nM
- Ki [2]: 1.8 nM
- Ki [9]: > 1000 nM
- Ki [10]: > 1000 nM
- Ki (D(1A) dopamine receptor): > 1000 nM
- Ki (D(2) dopamine receptor): > 1000 nM
- Ki [11]: > 1000 nM
- Ki (Mu-type opioid receptor): > 1000 nM
- Ki [12]: > 1000 nM
- Ki [13]: > 1000 nM
Structure (SMILES): Cc1nc[nH]c1Cc1nc(-c2ccccc2)cs1

Structure (SMILES): N=C(N)NCCOC(=O)c1c[nH]c2ccccc12
- Ki [1]: 7.1 nM

Structure (SMILES): COc1c(-c2csc(Cc3[nH]cnc3C)n2)ccc2ccccc12
- Ki [1]: 95 nM

- inhibition [3]: 100%
- inhibition [4]: 10.7%
Structure (SMILES): Cc1[nH]cnc1Cc1nc(-c2ccccc2)cs1

Structure (SMILES): Cc1[nH]cnc1Cc1nc(-c2cccc(Br)c2)cs1
- Ki [1]: 2 nM

Structure (SMILES): COc1ccccc1-c1csc(Cc2c[nH]cn2)n1
- Ki [1]: 0.29 nM

Structure (SMILES): Cc1[nH]cnc1Cc1nc(-c2cccc(F)c2)cs1
- Ki [1]: 3.7 nM

Structure (SMILES): COc1cccc(-c2csc(Cc3[nH]cnc3C)n2)c1
- Ki [1]: 2 nM

- inhibition [3]: 45.2%
Structure (SMILES): Cc1[nH]cnc1Cc1nc(-c2c[nH]c3ccccc23)cs1

- inhibition [4]: 43%
- inhibition [14]: 91.9%
- Ki [2]: 1 nM
Structure (SMILES): Cc1[nH]cnc1Cc1nc(-c2cccc3cccnc23)cs1

- inhibition [14]: 89.7%
Structure (SMILES): Cc1nccn1CC1CCc2c(c3ccccc3n2C)C1=O (stereo unspecified)

- inhibition [4]: 66.4%
- Ki [2]: 1.94 nM
Structure (SMILES): Cc1[nH]cnc1Cc1nc(-c2ccccc2F)cs1

Structure (SMILES): N=C(N)NCCCOC(=O)c1c[nH]c2ccccc12
- Ki [1]: 27 nM

Structure (SMILES): Cc1[nH]cnc1Cc1nc(-c2cccc(Cl)c2)cs1
- Ki [1]: 0.88 nM

- inhibition [15]: 77.5%
Structure (SMILES): CN1[C@@H]2CC[C@H]1C[C@@H](OC(=O)c1c[nH]c3ccccc13)C2

Structure (SMILES): Cc1[nH]cnc1Cc1nc(-c2ccc(Br)cc2)cs1
- Ki [1]: 270 nM

Structure (SMILES): Cc1ccc(-c2csc(Cc3[nH]cnc3C)n2)cc1
- Ki [1]: 110 nM

Structure (SMILES): COc1cccc(OC)c1-c1csc(Cc2[nH]cnc2C)n1
- Ki [1]: 430 nM

Structure (SMILES): Cc1[nH]cnc1Cc1nc(-c2ccc(F)cc2)cs1
- Ki [1]: 4.9 nM

Structure (SMILES): N=C(N)NCCCCOC(=O)c1c[nH]c2ccccc12
- Ki [1]: 29 nM

Structure (SMILES): CCOc1ccccc1-c1csc(Cc2[nH]cnc2C)n1
- Ki [1]: 0.95 nM

Structure (SMILES): c1cnc2c(-c3csc(Cc4c[nH]cn4)n3)cccc2c1
- Ki [1]: 0.31 nM
